{"data": "Published values from different studies", "note": "Each line is one published result; the experiments were not run side by side."}
{"SMILES": "CCCn1c(O)nnc1SCC(=O)Nc1cc(C(F)(F)F)ccc1Cl", "target or system": "Plasmodium falciparum", "test": "parasite growth, SYBR Green", "system": "3D7", "endpoint": "EC50", "result": "66.6 nM"}
{"SMILES": "CC(C(=O)NCCc1ccccc1)c1cccc(C(OC(=O)NCCc2ccccc2)c2ccccc2)c1 (stereo not shown)", "target or system": "FM3A", "test": "cell growth or viability", "setting": "48 h", "endpoint": "IC50", "result": "13000 nM"}
{"SMILES": "CC(=O)c1c(Cc2ccccc2Cl)c[nH]c1C", "target or system": "Plasmodium falciparum", "test": "parasite growth, SYBR Green", "system": "3D7", "endpoint": "EC50", "result": "140 nM"}
{"SMILES": "CCN(CC)CCCC(C)Nc1ccnc2cc(Cl)ccc12 (stereo not shown)", "target or system": "Plasmodium falciparum", "test": "parasite growth", "system": "D6", "setting": "blood stage", "endpoint": "IC50", "result": "0.014 µg/mL"}
{"SMILES": "CCc1nc2nc(C)cc(Nc3cc(C)cc(C)c3)n2n1", "target or system": "Plasmodium falciparum", "test": "parasite growth, SYBR Green", "system": "3D7", "endpoint": "EC50", "result": "96.5 nM"}
{"SMILES": "CC(C(=O)N1CCCC1)c1cccc(C(OC(=O)N2CCCC2)c2ccccc2)c1 (stereo not shown)", "target or system": "L1210", "test": "cell growth or viability", "setting": "48 h", "endpoint": "IC50", "result": "41000 nM"}
{"SMILES": "CCN(CC)CCCC(C)Nc1ccnc2cc(Cl)ccc12 (stereo not shown)", "target or system": "Plasmodium falciparum", "test": "parasite growth", "system": "W2", "setting": "72 h, drug-resistant strain, blood stage", "endpoint": "IC50", "result": "0.1 µg/mL"}
{"SMILES": "C[C@]1(O)CC[C@@]2(C)[C@@H](CC[C@@H]3[C@@H]2CC[C@]2(C)[C@@H]([N+](=O)[O-])CC[C@@H]32)C1", "test": "6 Hz seizures", "system": "mouse", "setting": "intraperitoneal", "endpoint": "ED50", "result": "> 100 mg/kg"}
{"SMILES": "CO[C@H]1/C=C/O[C@@]2(C)Oc3c(C)c(O)c4c(O)c(c(/C=N/N5CCN(C)CC5)c(O)c4c3C2=O)NC(=O)/C(C)=C\\C=C\\[C@H](C)[C@H](O)[C@@H](C)[C@@H](O)[C@@H](C)[C@H](OC(C)=O)[C@@H]1C", "target or system": "Mycolicibacterium aurum", "test": "microbial growth, agar dilution", "endpoint": "MIC", "result": "0.78 µg/mL"}
{"SMILES": "CC(C(=O)NCc1ccccc1)c1cccc(C(OC(=O)NCc2ccccc2)c2ccccc2)c1 (stereo not shown)", "target or system": "FM3A", "test": "cell growth or viability", "setting": "48 h", "endpoint": "IC50", "result": "14000 nM"}
{"SMILES": "Cc1nc(Nc2ccc(C)c(Cl)c2)c2c(C)noc2n1", "target or system": "Plasmodium falciparum", "test": "parasite growth, SYBR Green", "system": "3D7", "endpoint": "EC50", "result": "336 nM"}
{"SMILES": "N.N.[Cl][Pt][Cl]", "target or system": "COLO 205", "test": "cell growth or viability, ATP luminescence", "endpoint": "GI50", "result": "6.8 µg/mL"}
{"SMILES": "COc1cc2c(cc1OS(N)(=O)=O)CCN(Cc1cc(Br)c(OC)c(OC)c1)C2", "target or system": "CNSSF-539", "test": "cell growth or viability, SRB", "endpoint": "GI50", "result": "22 nM"}
{"SMILES": "C[C@]12CC[C@@H](O)C[C@@H]1CC[C@@H]1[C@@H]2CC[C@]2(C)[C@@H]([N+](=O)[O-])CC[C@@H]12", "test": "6 Hz seizures", "system": "mouse", "setting": "intraperitoneal", "endpoint": "ED50", "result": "5.3 mg/kg"}
{"SMILES": "O=C1C(O)=C([C@H]2CC[C@H](c3ccc(Cl)cc3)CC2)C(=O)c2ccccc21", "target or system": "Plasmodium falciparum", "test": "parasite growth, SYBR Green", "system": "3D7", "endpoint": "EC50", "result": "0.45 nM"}
{"SMILES": "CCCCCCCCCCOc1cc2c(O)c(C(=O)OCC)cnc2cc1OCC", "target or system": "Plasmodium falciparum", "test": "parasite growth, SYBR Green", "system": "DD2", "setting": "blood stage", "endpoint": "IC50", "result": "< 5.7 nM"}
